Data published in ChEMBL document CHEMBL4138300 (ACS Med Chem Lett, 2018).
Activity calls are given as the source filed them. No cut-off for these calls is given here.

Tests used:
[1] = system: Pfeiffer; experiment: Cytotoxicity against human Pfeiffer cells assessed as decrease in cell viability after 5 days by CellTiter-Glo reagent based luminescence assay; assay type: functional; conditions: 120 h
[2] = molecular target: EZH2 (Homo sapiens); experiment: Inhibition of human N-terminal His-tagged EZH2/flag-tagged EED/SUZ12/AEBP2/RBAP48 A677G mutant (2 to end residues) expressed in baculovirus infected Sf9 insect cells using histone H3 (1 to 50 residues)-GGK as substrate after 2 hrs in presence of SAM by fluorescence assay
[3] = Stability of the compound in human liver microsomes; assay type: ADME, microsome
[4] = Stability of the compound in rat liver microsomes; assay type: ADME, microsome
[5] = Half life in human liver microsomes; assay type: ADME, microsome
[6] = Half life in rat liver microsomes; assay type: ADME, microsome
[7] = Cmax in Sprague-Dawley rat at 5 mg/kg administered via oral gavage; assay type: ADME, organism-based; set-up: dose 5 mg/kg, route oral; conditions: in vivo
How it was run: (§1)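 Single oral dose given as a CMC-Na suspension: rats 5 mg/kg, mice 10 mg/kg. Oral bioavailability was set against the matching iv arm (rats 0.5 mg/kg, mice 1.0 mg/kg).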

[8] = AUC (0 to t) in Sprague-Dawley rat at 5 mg/kg administered via oral gavage; assay type: ADME, organism-based; conditions: in vivo; how it was run: as §1
[9] = Half life in Sprague-Dawley rat at 5 mg/kg administered via oral gavage; assay type: ADME, organism-based; conditions: in vivo; how it was run: as §1
[10] = Apparent clearance during terminal phase in Sprague-Dawley rat at 5 mg/kg administered via oral gavage; assay type: ADME, organism-based; conditions: in vivo, read-out: CLz/F; how it was run: as §1
[11] = Apparent volume of distribution during terminal phase in Sprague-Dawley rat at 5 mg/kg administered via oral gavage; assay type: ADME, organism-based; conditions: in vivo, read-out: Vz/F; how it was run: as §1
[12] = Mean residence time (0 to infinity) in Sprague-Dawley rat at 5 mg/kg administered via oral gavage; assay type: ADME, organism-based; conditions: in vivo; how it was run: as §1
[13] = Oral bioavailability in Sprague-Dawley rat at 5 mg/kg administered via gavage; assay type: ADME, organism-based; conditions: in vivo; how it was run: as §1
[14] = AUC (0 to t) in Sprague-Dawley rat at 0.5 mg/kg, iv; assay type: ADME, organism-based; conditions: in vivo
How it was run: (§2)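 Single intravenous dose: rats 0.5 mg/kg, mice 1.0 mg/kg. Plasma exposure and terminal-phase parameters were calculated from the concentration–time profile. These serve as the iv reference for bioavailability.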

[15] = system: Rattus norvegicus; experiment: Apparent volume of distribution during terminal phase in Sprague-Dawley rat at 0.5 mg/kg, iv; assay type: ADME, organism-based; conditions: in vivo; how it was run: as §2
[16] = Mean residence time (0 to infinity) in Sprague-Dawley rat at 0.5 mg/kg, iv; assay type: ADME, organism-based; conditions: in vivo; how it was run: as §2
[17] = Cmax in ICR mouse at 10 mg/kg administered via oral gavage; assay type: ADME, organism-based; set-up: dose 10 mg/kg, route oral; conditions: in vivo; how it was run: as §1
[18] = AUC (0 to t) in ICR mouse at 10 mg/kg administered via oral gavage; assay type: ADME, organism-based; conditions: in vivo; how it was run: as §1
[19] = Half life in ICR mouse at 10 mg/kg administered via oral gavage; assay type: ADME, organism-based; conditions: in vivo; how it was run: as §1
[20] = Apparent clearance during terminal phase in ICR mouse at 10 mg/kg administered via oral gavage; assay type: ADME, organism-based; conditions: in vivo, read-out: CLz/F; how it was run: as §1
[21] = Apparent volume of distribution during terminal phase in ICR mouse at 10 mg/kg administered via oral gavage; assay type: ADME, organism-based; conditions: in vivo, read-out: Vz/F; how it was run: as §1
[22] = Mean residence time (0 to infinity) in ICR mouse at 10 mg/kg administered via oral gavage; assay type: ADME, organism-based; conditions: in vivo; how it was run: as §1
[23] = Oral bioavailability in ICR mouse at 10 mg/kg administered via gavage; assay type: ADME, organism-based; conditions: in vivo; how it was run: as §1
[24] = AUC (0 to t) in ICR mouse at 1 mg/kg, iv; assay type: ADME, organism-based; conditions: in vivo; how it was run: as §2
[25] = system: Mus musculus; experiment: Apparent volume of distribution during terminal phase in ICR mouse at 1 mg/kg, iv; assay type: ADME, organism-based; conditions: in vivo; how it was run: as §2
[26] = Mean residence time (0 to infinity) in ICR mouse at 1 mg/kg, iv; assay type: ADME, organism-based; conditions: in vivo; how it was run: as §2
[27] = Protein binding in human plasma; assay type: ADME, cell-free; conditions: read-out: PPB (converted)
[28] = Protein binding in rat plasma; assay type: ADME, cell-free; conditions: read-out: PPB (converted)
[29] = Protein binding in mouse plasma; assay type: ADME, cell-free; conditions: read-out: PPB (converted)
[30] = molecular target: T1, Histone-lysine N-methyltransferase EZH2 (Homo sapiens, UniProt Q15910); experiment: Inhibition of EZH2 in human Pfeiffer cells assessed as reduction in H3K27 trimethylation after 3 days by Western blot analysis; assay type: cell-based
[31] = molecular target: T1, Histone-lysine N-methyltransferase EZH2; experiment: Inhibition of EZH2 in human WSU-DLCL2 cells assessed as reduction in H3K27 trimethylation after 3 days by Western blot analysis; assay type: cell-based
Target sequence in this assay (Q15910 whole entry): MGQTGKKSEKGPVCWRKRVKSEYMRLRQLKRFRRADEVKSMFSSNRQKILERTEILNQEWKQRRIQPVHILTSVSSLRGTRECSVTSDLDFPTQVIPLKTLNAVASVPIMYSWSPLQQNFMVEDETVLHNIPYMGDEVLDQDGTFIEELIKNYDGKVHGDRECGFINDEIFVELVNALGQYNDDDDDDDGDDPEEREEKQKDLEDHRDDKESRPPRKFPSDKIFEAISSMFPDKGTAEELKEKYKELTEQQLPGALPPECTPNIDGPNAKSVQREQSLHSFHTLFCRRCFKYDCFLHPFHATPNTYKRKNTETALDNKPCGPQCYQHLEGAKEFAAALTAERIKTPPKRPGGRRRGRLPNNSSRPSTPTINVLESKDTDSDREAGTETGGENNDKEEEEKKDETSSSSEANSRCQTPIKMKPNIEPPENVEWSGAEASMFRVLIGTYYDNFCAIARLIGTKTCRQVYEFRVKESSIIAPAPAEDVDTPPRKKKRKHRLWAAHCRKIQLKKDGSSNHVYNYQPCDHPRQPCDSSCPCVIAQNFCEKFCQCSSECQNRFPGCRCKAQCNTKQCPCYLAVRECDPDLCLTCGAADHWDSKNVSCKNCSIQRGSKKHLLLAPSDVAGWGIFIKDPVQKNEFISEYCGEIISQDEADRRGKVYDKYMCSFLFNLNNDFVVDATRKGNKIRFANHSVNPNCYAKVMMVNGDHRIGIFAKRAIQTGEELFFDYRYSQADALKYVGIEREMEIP

[32] = system: Pfeiffer; experiment: Antitumor activity against human Pfeiffer cells xenografted in athymic nude mouse assessed as tumor growth inhibition administered po qd for 20 days measured twice per week; assay type: functional, organism-based
How it was run: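 Pfeiffer xenografts were grown to about 150-200 mm³ before dosing. Compound was given orally once daily for 20 days at 10, 30 or 100 mg/kg. A reference EZH2 inhibitor (100 mg/kg) was run alongside. Tumor size reduction was the efficacy read-out.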

[33] = system: Pfeiffer; experiment: Antitumor activity against human Pfeiffer cells xenografted in athymic nude mouse assessed as tumor growth inhibition at 10 mg/kg, po qd administered for 20 days measured twice per week; assay type: functional; conditions: 480 h, read-out: TGI
How it was run: (§3)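 Pfeiffer xenografts were grown to about 150-200 mm³ before dosing. The compound was given orally once daily for 20 days at the dose in each line (10, 30 or 100 mg/kg), with a reference EZH2 inhibitor dosed at 100 mg/kg. Tumor growth inhibition was expressed as percent reduction in tumor size.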

[34] = system: Pfeiffer; experiment: Antitumor activity against human Pfeiffer cells xenografted in athymic nude mouse assessed as tumor growth inhibition at 30 mg/kg, po qd administered for 20 days measured twice per week; assay type: functional; conditions: 480 h, read-out: TGI; how it was run: as §3
[35] = system: Pfeiffer; experiment: Antitumor activity against human Pfeiffer cells xenografted in athymic nude mouse assessed as tumor growth inhibition at 100 mg/kg, po qd administered for 20 days measured twice per week; assay type: functional; how it was run: as §3
[36] = system: Mus musculus; experiment: Toxicity in athymic nude mouse xenografted with human Pfeiffer cells assessed as body weight loss at 10 to 100 mg/kg, po qd administered for 20 days measured twice per week; assay type: organism-based; conditions: in vivo, 480 h

## CCN(c1cc2occ(C)c2c(C(=O)NCc2c(OC)cc(C)[nH]c2=O)c1C)C1CCOCC1
[1]
  IC50: 1300 nM
[2]
  IC50: 5.9 nM

## CCN(c1cc2oc(Cl)cc2c(C(=O)NCc2c(OC)cc(C)[nH]c2=O)c1C)C1CCOCC1
[1]
  IC50: 21 nM
[2]
  IC50: 0.4 nM

## CCc1c(N(CC)C2CCOCC2)cc2oc(CN3CCCCC3)cc2c1C(=O)NCc1c(OC)cc(C)[nH]c1=O
[1]
  IC50: 2 nM
[3]
  Stability: Stable
[4]
  Stability: Stable
[2]
  IC50: 6.4 nM

## CCN(c1cc2oc(C)cc2c(C(=O)NCc2c(C)cc(C)[nH]c2=O)c1C)C1CCOCC1
[1]
  IC50: 21 nM
[2]
  IC50: 3.8 nM

## CCc1c(N(CC)C2CCOCC2)cc2oc(CN3CCN(C)CC3)cc2c1C(=O)NCc1c(OC)cc(C)[nH]c1=O
[1]
  IC50: 8 nM
[3]
  Stability: Stable
[4]
  Stability: Stable
[2]
  IC50: 0.1 nM

## CCN(c1cc2occc2c(C(=O)NCc2c(OC)cc(C)[nH]c2=O)c1C(F)(F)F)C1CCOCC1
[2]
  IC50: 2000 nM

## CCN(c1cc2sccc2c(C(=O)NCc2c(C)cc(C)[nH]c2=O)c1C)C1CCOCC1
[1]
  IC50: 1830 nM
[2]
  IC50: 6 nM

## CCc1c(N(CC)C2CCOCC2)cc2occc2c1C(=O)NCc1c(OC)cc(C)[nH]c1=O
[1]
  IC50: 15 nM
[2]
  IC50: 3.3 nM

## CCN(c1cc2occc2c(C(=O)NCc2c(C)cc(C)[nH]c2=O)c1C)C1CCOCC1
[1]
  IC50: 240 nM
[2]
  IC50: 4 nM

## CCN(c1cc2oc(C(F)(F)F)cc2c(C(=O)NCc2c(OC)cc(C)[nH]c2=O)c1C)C1CCOCC1
[1]
  IC50: 17 nM
[2]
  IC50: 2.7 nM

## CCc1c(N(CC)C2CCOCC2)cc2oc(C3CCN(C(C)C)CC3)cc2c1C(=O)NCc1c(C)cc(C)[nH]c1=O
[1]
  IC50: 6 nM
[5]
  half-life: > 0.5 h
[6]
  half-life: > 0.5 h
[7]
  Cmax: 93 ng/mL
[8]
  AUC(0-t): 239 ng·h/mL
[9]
  half-life: 1 h
[10]
  CL/F: 287 mL/min/kg
[11]
  Vd/F: 24.1 L/kg
[12]
  MRT inf: 3 h
[13]
  bioavailability: 9%
[14]
  AUC(0-t): 325 ng·h/mL
[15]
  Vz/F: 2.556 L/kg
[16]
  MRT inf: 1 h
[17]
  Cmax: 257 ng/mL
[18]
  AUC(0-t): 774 ng·h/mL
[19]
  half-life: 1.3 h
[20]
  CL/F: 202 mL/min/kg
[21]
  Vd/F: 21.9 L/kg
[22]
  MRT inf: 2.7 h
[23]
  bioavailability: 16%
[24]
  AUC(0-t): 483 ng·h/mL
[25]
  Vz/F: 3.679 L/kg
[26]
  MRT inf: 1.3 h
[27]
  fraction unbound: 0.061
[28]
  fraction unbound: 0.06
[29]
  fraction unbound: 0.073
[30]
  IC50: 8 nM
  inhibition: Dose-dependent effect
[31]
  IC50: 55 nM
[32]
  TGI: Dose-dependent effect
[33]
  inhibition in vivo at 10 mg/kg: 28%
[34]
  inhibition in vivo at 30 mg/kg: 83%
[35]; 480 h, read-out: TGI
  inhibition in vivo at 100 mg/kg: 97%
[36]
  Activity: Non-Toxic

## CCN(c1cc2occc2c(C(=O)NCc2ccc(C)[nH]c2=O)c1Cl)C1CCOCC1
[1]
  IC50: 150 nM
[2]
  IC50: 6.5 nM

## CCc1c(N(CC)C2CCOCC2)cc2oc(CN3CCOCC3)cc2c1C(=O)NCc1c(C)cc(C)[nH]c1=O
[1]
  IC50: 14 nM
[3]
  Stability: Stable
[4]
  Stability: Stable
[2]
  IC50: 4.6 nM

## CCN(c1cc(C(=O)NCc2c(OC)cc(C)[nH]c2=O)c2ccoc2c1)C1CCOCC1
[1]
  IC50: > 5000 nM
[2]
  IC50: 331 nM

## CCN(c1cc(-c2ccc(CN3CCOCC3)cc2)cc(C(=O)NCc2c(C)cc(C)[nH]c2=O)c1C)C1CCOCC1 [TAZEMETOSTAT]
[1]
  IC50: 38 nM
[35]
  TGI: Active
[36]
  Activity: Non-Toxic

## CCN(c1cc2oc(C)cc2c(C(=O)NCc2c(OC)cc(C)[nH]c2=O)c1C)C1CCOCC1
[1]
  IC50: 14 nM
[2]
  IC50: 2.9 nM

## CCN(c1cc2oc(C3CC3)cc2c(C(=O)NCc2c(OC)cc(C)[nH]c2=O)c1C)C1CCOCC1
[1]
  IC50: 11 nM
[2]
  IC50: 0.5 nM

## CCN(c1cc2oc(F)cc2c(C(=O)NCc2c(OC)cc(C)[nH]c2=O)c1C)C1CCOCC1
[1]
  IC50: 160 nM
[2]
  IC50: 4.1 nM

## CCN(c1cc2occc2c(C(=O)NCc2c(OC)cc(C)[nH]c2=O)c1C)C1CCOCC1
[1]
  IC50: 20 nM
[2]
  IC50: 4 nM

## CCN(c1cc2oc(C#N)cc2c(C(=O)NCc2c(OC)cc(C)[nH]c2=O)c1C)C1CCOCC1
[1]
  IC50: 17 nM
[2]
  IC50: 0.8 nM

## CCc1c(N(CC)C2CCOCC2)cc2oc(C3CCN(C)CC3)cc2c1C(=O)NCc1c(C)cc(C)[nH]c1=O
[1]
  IC50: 7 nM
[5]
  half-life: > 1 h
[6]
  half-life: > 1 h
[18]
  AUC(0-t): 439 ng·h/mL
[2]
  IC50: 6.1 nM

## CCc1c(N(CC)C2CCOCC2)cc2oc(CN3CCOCC3)cc2c1C(=O)NCc1c(OC)cc(C)[nH]c1=O
[1]
  IC50: 3 nM
[3]
  Stability: Stable
[4]
  Stability: Stable
[2]
  IC50: 7.8 nM

## CCc1cc(C)[nH]c(=O)c1CNC(=O)c1c(C)c(N(CC)C2CCOCC2)cc2occc12
[1]
  IC50: 220 nM
[2]
  IC50: 0.6 nM

## CCN(c1cc2occc2c(C(=O)NCc2c(C(F)(F)F)cc(C)[nH]c2=O)c1C)C1CCOCC1
[1]
  IC50: 3300 nM
[2]
  IC50: 4.6 nM
